From ChEMBL document CHEMBL1147111, “In vitro and in vivo activities of synthetic trioxolanes against major human schistosome species” (Antimicrob Agents Chemother, 2007)
Active and inactive are the calls of the source. The calls are words filed in the database; no cut-off is given here.

Key:
[1] = system: Schistosoma mansoni; assay: Antischistosomal activity against NMRI mouse juvenile Schistosoma mansoni infection model assessed as reduction of total worm burden at 200 mg/kg, po after 28 days; assay type: functional; parameters: scale not given: the % may be the effect or the level left
Outline: (§1)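 Juvenile-infection model: mice carrying Liberian-strain S. mansoni got one oral dose at day 21 postinfection, as a suspension in 7% Tween 80/3% ethanol. There were 3–5 per group, plus untreated controls. Necropsy by exsanguination followed 28 days after treatment. Liver and mesenteric-vein worms were collected, sexed and counted. Total and female burden reductions were calculated versus controls, with Kruskal-Wallis testing.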

[2] = system: Schistosoma mansoni; assay: Antischistosomal activity against NMRI mouse juvenile Schistosoma mansoni infection model assessed as reduction of female worm burden at 200 mg/kg, po after 28 days; assay type: functional; parameters: scale not given: the % may be the effect or the level left; outline: as §1
[3] = system: Schistosoma mansoni; assay: Antischistosomal activity against NMRI mouse juvenile Schistosoma mansoni infection model assessed as number of cured mouse at 200 mg/kg, po after 28 days; assay type: functional, organism-based; parameters: dose 200 mg/kg; outline: as §1
[4] = system: Schistosoma mansoni; assay: Antischistosomal activity against Syrian golden hamster adult Schistosoma mansoni infection model assessed as reduction of total worm burden at 100 mg/kg, po after 28 days; assay type: functional; parameters: scale not given: the % may be the effect or the level left
Outline: (§2)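 Hamsters infected with Liberian-strain S. mansoni were treated once orally at 21 days (juvenile lines) or 49 days (adult lines) postinfection. Doses were 50, 100 or 200 mg/kg, in 7% Tween 80/3% ethanol suspension. Groups had 3–4 animals, with untreated controls. After 28 days, animals were bled out. Worms from liver and mesenteric veins were sexed and counted, and cures and burden reductions versus controls were recorded (Kruskal-Wallis).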

[5] = system: Schistosoma mansoni; assay: Antischistosomal activity against Syrian golden hamster adult Schistosoma mansoni infection model assessed as reduction of female worm burden at 100 mg/kg, po after 28 days; assay type: functional; parameters: scale not given: the % may be the effect or the level left; outline: as §2
[6] = system: Schistosoma mansoni; assay: Antischistosomal activity against Schistosoma mansoni assessed as worm death at 20 ug/ml after 72 hrs; assay type: functional, organism-based
Outline: (§3)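 Adult S. mansoni (Liberian strain, 49-day-old) were held two males and two females per well, in duplicate, in Hanks' balanced salt solution with 20% calf serum, 300 IU/ml penicillin and 300 μg/ml streptomycin. Drug was given at 20 μg/ml final from a 1 mg/ml stock in 60% DMSO; solvent control was 1.2% DMSO. Incubation was at 37°C in 5% CO2. Worms were scored under a dissecting microscope at 24, 48 and 72 h for death, motor activity and tegument.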

[7] = system: Schistosoma mansoni; assay: Reduction of motor activity of Schistosoma mansoni at 20 ug/ml after 24 hrs; assay type: functional, organism-based; outline: as §3
[8] = system: Schistosoma mansoni; assay: Antischistosomal activity against Syrian golden hamster juvenile Schistosoma mansoni infection model assessed as reduction of female worm burden at 200 mg/kg, po after 28 days; assay type: functional; parameters: scale not given: the % may be the effect or the level left; outline: as §2
[9] = system: Schistosoma japonicum; assay: Antischistosomal activity against New Zealand rabbit adult Schistosoma japonicum infection model assessed as number of […] mg/kg, po; assay type: functional, organism-based; parameters: dose 15 mg/kg
Outline: (§4)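 Rabbits were infected percutaneously with 200 S. japonicum (Anhui strain) cercariae via shaved abdominal skin. A single 15 mg/kg oral dose in Tween 80/ethanol suspension was given 35 days postinfection, with untreated controls. After sacrifice by blood letting, worms were perfused from hepatic and portomesenteric veins, sexed and counted. Cures and burden reductions were determined versus controls (Kruskal-Wallis).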

[10] = system: Schistosoma mansoni; assay: Antischistosomal activity against Syrian golden hamster juvenile Schistosoma mansoni infection model assessed as reduction of total worm burden at 100 mg/kg, po after 28 days; assay type: functional; parameters: scale not given: the % may be the effect or the level left; outline: as §2
[11] = system: Schistosoma mansoni; assay: Antischistosomal activity against Syrian golden hamster juvenile Schistosoma mansoni infection model assessed as number of cured mouse at 50 mg/kg, po after 28 days; assay type: functional, organism-based; parameters: dose 50 mg/kg; outline: as §2
[12] = system: Schistosoma mansoni; assay: Tegumental alteration in Schistosoma mansoni at 20 ug/ml after 48 hrs; assay type: functional, organism-based; outline: as §3
[13] = system: Schistosoma mansoni; assay: Antischistosomal activity against Schistosoma mansoni assessed as worm death at 20 ug/ml after 24 hrs; assay type: functional, organism-based; outline: as §3
[14] = system: Schistosoma mansoni; assay: Tegumental alteration in Schistosoma mansoni at 20 ug/ml after 24 hrs; assay type: functional, organism-based; outline: as §3
[15] = system: Schistosoma mansoni; assay: Antischistosomal activity against Syrian golden hamster juvenile Schistosoma mansoni infection model assessed as reduction of female worm burden at 100 mg/kg, po after 28 days; assay type: functional; parameters: scale not given: the % may be the effect or the level left; outline: as §2
[16] = system: Schistosoma japonicum; assay: Antischistosomal activity against Syrian golden hamster adult Schistosoma japonicum infection model assessed as reduction of total worm burden at 200 mg/kg, po; assay type: functional; parameters: scale not given: the % may be the effect or the level left
Outline: (§5)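 Hamsters received 100 S. japonicum (Anhui strain) cercariae through shaved abdominal skin. At 35 days postinfection, they were given a single 200 mg/kg oral dose in Tween 80/ethanol suspension, with untreated controls. Animals were killed by bleeding, and worms were recovered by perfusion of hepatic and portomesenteric veins. Worms were sexed and counted, and reductions were computed against controls (Kruskal-Wallis).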

[17] = system: Schistosoma japonicum; assay: Antischistosomal activity against New Zealand rabbit adult Schistosoma japonicum infection model assessed as reduction of total worm burden at 15 mg/kg, po; assay type: functional; parameters: scale not given: the % may be the effect or the level left; outline: as §4
[18] = system: Schistosoma mansoni; assay: Reduction of motor activity of Schistosoma mansoni at 20 ug/ml after 48 hrs; assay type: functional, organism-based; outline: as §3
[19] = system: Schistosoma mansoni; assay: Antischistosomal activity against NMRI mouse adult Schistosoma mansoni infection model assessed as reduction of total worm burden at 400 mg/kg, po after 28 days; assay type: functional; parameters: scale not given: the % may be the effect or the level left
Outline: (§6)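 Mice with a Liberian-strain S. mansoni infection were dosed at 49 days postinfection with a single oral dose of compound suspended in 7% Tween 80/3% ethanol. Groups held 3–5 animals, with untreated controls. At 28 days posttreatment, animals were killed by bleeding. Worms in liver and mesenteric veins were removed, sexed and counted. Reductions were calculated against controls and tested by Kruskal-Wallis.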

[20] = system: Schistosoma mansoni; assay: Antischistosomal activity against Syrian golden hamster adult Schistosoma mansoni infection model assessed as reduction of female worm burden at 50 mg/kg, po after 28 days; assay type: functional; parameters: scale not given: the % may be the effect or the level left; outline: as §2
[21] = system: Schistosoma japonicum; assay: Antischistosomal activity against New Zealand rabbit adult Schistosoma japonicum infection model assessed as reduction of female worm burden at 15 mg/kg, po; assay type: functional; parameters: scale not given: the % may be the effect or the level left; outline: as §4
[22] = system: Schistosoma mansoni; assay: Antischistosomal activity against NMRI mouse adult Schistosoma mansoni infection model assessed as number of cured mouse at 400 mg/kg, po after 28 days; assay type: functional, organism-based; parameters: dose 400 mg/kg; outline: as §6
[23] = system: Schistosoma mansoni; assay: Antischistosomal activity against Syrian golden hamster adult Schistosoma mansoni infection model assessed as number of cured mouse at 100 mg/kg, po after 28 days; assay type: functional, organism-based; parameters: dose 100 mg/kg; outline: as §2
[24] = system: Schistosoma mansoni; assay: Antischistosomal activity against Syrian golden hamster adult Schistosoma mansoni infection model assessed as number of cured mouse at 50 mg/kg, po after 28 days; assay type: functional, organism-based; parameters: dose 50 mg/kg; outline: as §2
[25] = system: Schistosoma mansoni; assay: Antischistosomal activity against Syrian golden hamster adult Schistosoma mansoni infection model assessed as reduction of total worm burden at 200 mg/kg, po after 28 days; assay type: functional; parameters: scale not given: the % may be the effect or the level left; outline: as §2
[26] = system: Schistosoma mansoni; assay: Antischistosomal activity against Syrian golden hamster juvenile Schistosoma mansoni infection model assessed as number of cured mouse at 100 mg/kg, po after 28 days; assay type: functional, organism-based; parameters: dose 100 mg/kg; outline: as §2
[27] = system: Schistosoma mansoni; assay: Antischistosomal activity against Syrian golden hamster adult Schistosoma mansoni infection model assessed as reduction of female worm burden at 200 mg/kg, po after 28 days; assay type: functional; parameters: scale not given: the % may be the effect or the level left; outline: as §2
[28] = system: Schistosoma mansoni; assay: Antischistosomal activity against Schistosoma mansoni assessed as worm death at 20 ug/ml after 48 hrs; assay type: functional, organism-based; outline: as §3
[29] = system: Schistosoma mansoni; assay: Tegumental alteration in Schistosoma mansoni at 20 ug/ml after 72 hrs; assay type: functional, organism-based; outline: as §3
[30] = system: Schistosoma mansoni; assay: Antischistosomal activity against Syrian golden hamster juvenile Schistosoma mansoni infection model assessed as reduction of total worm burden at 200 mg/kg, po after 28 days; assay type: functional; parameters: scale not given: the % may be the effect or the level left; outline: as §2
[31] = system: Schistosoma mansoni; assay: Antischistosomal activity against Syrian golden hamster juvenile Schistosoma mansoni infection model assessed as reduction of female worm burden at 50 mg/kg, po after 28 days; assay type: functional; parameters: scale not given: the % may be the effect or the level left; outline: as §2
[32] = system: Schistosoma mansoni; assay: Reduction of motor activity of Schistosoma mansoni at 20 ug/ml after 72 hrs; assay type: functional, organism-based; outline: as §3
[33] = system: Schistosoma japonicum; assay: Antischistosomal activity against Syrian golden hamster adult Schistosoma japonicum infection model assessed as reduction of female worm burden at 200 mg/kg, po; assay type: functional; parameters: scale not given: the % may be the effect or the level left; outline: as §5
[34] = system: Schistosoma mansoni; assay: Antischistosomal activity against Syrian golden hamster juvenile Schistosoma mansoni infection model assessed as number of cured mouse at 200 mg/kg, po after 28 days; assay type: functional, organism-based; parameters: dose 200 mg/kg; outline: as §2
[35] = system: Schistosoma mansoni; assay: Antischistosomal activity against Syrian golden hamster adult Schistosoma mansoni infection model assessed as number of cured mouse at 200 mg/kg, po after 28 days; assay type: functional, organism-based; parameters: dose 200 mg/kg; outline: as §2
[36] = system: Schistosoma mansoni; assay: Antischistosomal activity against Syrian golden hamster juvenile Schistosoma mansoni infection model assessed as reduction of total worm burden at 50 mg/kg, po after 28 days; assay type: functional; parameters: scale not given: the % may be the effect or the level left; outline: as §2
[37] = system: Schistosoma mansoni; assay: Antischistosomal activity against Syrian golden hamster adult Schistosoma mansoni infection model assessed as reduction of total worm burden at 50 mg/kg, po after 28 days; assay type: functional; parameters: scale not given: the % may be the effect or the level left; outline: as §2
[38] = system: Schistosoma mansoni; assay: Antischistosomal activity against NMRI mouse adult Schistosoma mansoni infection model assessed as reduction of female worm burden at 400 mg/kg, po after 28 days; assay type: functional; parameters: scale not given: the % may be the effect or the level left; outline: as §6
[39] = system: Mus musculus; assay: Toxicity in NMRI mouse with adult Schistosoma mansoni infection at 400 mg/kg, po after 48 to 96 hrs; assay type: organism-based; parameters: dose 400 mg/kg, route oral; conditions: in vivo
Outline: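 Mice carrying a 49-day S. mansoni (Liberian strain) infection were given a single oral 400 mg/kg dose as a suspension in 7% Tween 80/3% ethanol. Deaths occurring 48–96 h after treatment were recorded.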

C1CCC2(CC1)COC1(OO2)C2CC3CC(C2)CC1C3 (centres undefined)
Activity [1]: 5.4% | Activity [2]: 3.9% | Activity [3]: inactive

C1CCC2(CC1)OOC1(CCCCC1)O2
Activity [1]: 22.9% | Activity [2]: 26.4% | Activity [3]: inactive

O=C(O)C[C@H]1CC[C@]2(CC1)OO[C@]1(O2)C2CC3CC(C2)CC1C3
Activity [4]: 69.2% | Activity [1]: 82% | Activity [5]: 79.6% | Activity [6]: inactive | Activity [7]: inactive | Activity [8]: 75.1% | Activity [9]: inactive | Activity [10]: 83% | Activity [11]: inactive | Activity [12]: inactive | Activity [13]: inactive | Activity [14]: inactive | Activity [15]: 78.3% | Activity [16]: 94.2% | Activity [17]: 40.7% | Activity [18]: inactive | Activity [19]: 0% | Activity [20]: 38.9% | Activity [2]: 87.3% | Activity [21]: 42.3% | Activity [22]: inactive | Activity [23]: inactive | Activity [24]: inactive | Activity [25]: 85% | Activity [26]: inactive | Activity [3]: inactive | Activity [27]: 93.2% | Activity [28]: inactive | Activity [29]: inactive | Activity [30]: 80.2% | Activity [31]: 67% | Activity [32]: inactive | Activity [33]: 100% | Activity [34]: inactive | Activity [35]: inactive | Activity [36]: 73.4% | Activity [37]: 46.1% | Activity [38]: 0%

NC[C@H]1CC[C@]2(CC1)OOC1(O2)C2CC3CC(C2)CC1C3 (some centres undefined)
Activity [1]: 85% | Activity [39]: Toxic | Activity [6]: Active | Activity [13]: inactive | Activity [19]: 16.6% | Activity [2]: 83.7% | Activity [3]: inactive | Activity [29]: Active | Activity [32]: inactive | Activity [38]: 25%
